Screens deposited in PubChem by Johns Hopkins Ion Channel Center.
RGS4 pot = potentiators or activators of RGS4; AID 463111; HEK293 M3R/inducible RGS4, carbachol calcium flux Fluo4; stronger effect = lower value; 0.92% of 310,000 active; B-score at 10 µM;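 active = B-score of the integrated calcium signal more than 4 SD below the library mean, with starting fluorescence not abnormally high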;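 also: negative B-score means reduced calcium response which marks RGS4 activation or potentiation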
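test system = HEK293 cells with stable M3R and inducible RGS4 | schedule = recording 10 s baseline at 1 Hz, 100 s post-agonist | technique = Fluo4-AM (2 µM) calcium-flux fluorescence, kinetic read | measure = Agonist-evoked peak-minus-minimum fluorescence over baseline, integrated ratio, B score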
RGS4 block = human RGS4 inhibition; P49798; HEK293 M3R/RGS4 inducible, Fluo-4 calcium flux; stronger effect = higher value; triggered by carbachol at its EC20; B-score at 10 µM; 0.45% of 310,000 active; AID 463165;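 active = B-score, a plate-corrected calcium signal, over three deviations above library mean, with baseline fluorescence within five deviations of library mean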;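 also: RGS4 expression induced by doxycycline in cells with stable M3 receptor; B-score is computed from the integrated fluorescence ratio over baseline after carbachol; higher B-score means a larger calcium signal and so more RGS4 inhibition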
Target sequence (P49798 whole entry, looked up): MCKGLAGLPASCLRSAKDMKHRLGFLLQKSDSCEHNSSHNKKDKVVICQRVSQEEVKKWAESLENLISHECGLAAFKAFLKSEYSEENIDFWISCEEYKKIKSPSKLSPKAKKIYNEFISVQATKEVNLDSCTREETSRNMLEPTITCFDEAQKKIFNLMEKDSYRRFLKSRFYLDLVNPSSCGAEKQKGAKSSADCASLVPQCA
MrgX1 antagonist = human MrgX1 receptor antagonism, primary screen | 1.3% of 310,000 active | B-score at 10 µM | MRGX1-HEK293 calcium flux, Fluo-4, BAM8-22 antagonism; stronger effect = lower value | Q96LB2;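 active = calcium-response B-score plate-corrected more than 3 library SD below zero, starting fluorescence within 5 deviations, no agonist response on first addition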;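 also: peak minus trough fluorescence over baseline after final BAM8-22 challenge near maximal dose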
Target sequence (Q96LB2 whole entry, looked up): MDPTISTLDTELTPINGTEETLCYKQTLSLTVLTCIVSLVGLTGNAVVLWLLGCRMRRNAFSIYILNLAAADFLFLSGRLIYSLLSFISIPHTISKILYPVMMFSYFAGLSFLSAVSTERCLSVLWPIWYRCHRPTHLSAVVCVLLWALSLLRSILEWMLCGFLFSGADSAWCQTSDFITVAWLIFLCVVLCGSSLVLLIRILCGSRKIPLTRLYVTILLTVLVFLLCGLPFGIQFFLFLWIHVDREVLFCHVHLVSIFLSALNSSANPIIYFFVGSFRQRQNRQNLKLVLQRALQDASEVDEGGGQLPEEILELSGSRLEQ
MrgX1 agonist = activates human MrgX1 receptor signaling. B-score at 10 µM. MrgX1-HEK293 cells, Fluo-4 calcium fluorescence, agonist mode; stronger effect = higher value. 0.44% of 310,000 active. AID 588627. Q96LB2;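 active = calcium response B-score plate-corrected fluorescence ratio at least 3 library SD, with starting fluorescence B-score inside 5 SD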
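System: HEK293 cells stably expressing human MrgX1 receptor; Dosing: test compound in the initial addition of three; Schedule: overnight plating, then 30 min 37 °C plus 30 min room-temperature dye loading; Detection: kinetic calcium dye fluorescence, Fluo-4 NW; Controls: per-plate positive and negative controls for Z′ factor.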
MrgX1 PAM = human MrgX1 positive allosteric modulation, primary screen; Q96LB2; B-score at 10 µM; 0.63% of 310,000 active; MrgX1-HEK293, Fluo-4 calcium flux, FDSS; stronger effect = higher value;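 active = plate-corrected calcium response at least 3 library SD above typical, normal starting fluorescence, not activating the receptor alone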;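 also: compound read alongside a low EC10 to EC30 dose of BAM8-22 agonist; peak minus trough fluorescence over baseline measured at the second addition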
RGS4 block valid = RGS4 inhibitor validation; shares compounds with RGS4 block; HEK293 M3R/RGS4, carbachol calcium Fluo-4 fluorescence; carbachol added at its EC20; 0 = buffer wells, 100 = carbachol control; calcium response, % at 10 µM; 65% of 1,700 active; AID 492999;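 active = duplicate-averaged calcium response above the buffer-only control mean plus 5 SD of those controls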;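 also: integrated fluorescence ratio F max minus min over baseline F0; higher response in RGS4-induced cells means RGS4 inhibition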
M3R Ca ctr = non-induced cell nonspecific activity of RGS4 inhibitors; shares compounds with RGS4 block; HEK293 M3R non-induced, carbachol calcium Fluo-4; submaximal (EC20) carbachol stimulus; buffer wells 0%, carbachol control wells 100%; activity (percent), % at 10 µM; 20% of 1,900 active; AID 493000; call rule not given here;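 also: RGS4 induction absent so cells express M3R without RGS4; higher means more calcium signal and flags a non-specific hit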
M3R basal Ca ctr = second counter-screen for RGS4 inhibitors: non-induced cells without carbachol; shares compounds with RGS4 block; HEK293 M3R/RGS4 non-induced, Fluo-4 calcium, no carbachol; normalised: buffer wells 0%, carbachol wells 100%; calcium response (agonist-mode artifact), % at 10 µM; 22% of 1,900 active; AID 493001;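 active = duplicate-averaged calcium rise in uninduced cells above buffer wells' mean plus 5 SD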
Numbers stand for hits. Most compounds without a hit are left out; they make up all but 3.5% or so of the library.

What do the screens show for `CC1(C)CC(=O)C(=Cc2cn(-c3ccccc3)nc2-c2ccc(Cl)cc2)C(=O)C1`?
RGS4 pot: inactive; RGS4 block: inactive; MrgX1 antagonist: inactive; MrgX1 agonist: inactive; MrgX1 PAM: inactive; RGS4 block valid: inactive; M3R Ca ctr: inactive; M3R basal Ca ctr: inactive

What do the screens show for `COc1cc(/C=C/C(=O)O)cc(S(=O)(=O)Nc2ccc(F)cc2)c1OC`?
RGS4 pot: inactive; RGS4 block: inactive; MrgX1 antagonist: inactive; MrgX1 agonist: inactive; MrgX1 PAM: inactive

How did Nn1c(SC/C=C/c2ccccc2)nnc1-c1cccnc1 do in these assays?
RGS4 pot: inactive; RGS4 block: inactive; MrgX1 antagonist: inactive; MrgX1 agonist: inactive; MrgX1 PAM: inactive

How did COCCNC(=S)N(CCCO)Cc1cc2cc3c(cc2[nH]c1=O)OCCO3 do in these assays?
RGS4 pot: inactive; RGS4 block: inactive; MrgX1 antagonist: inactive; MrgX1 agonist: inactive; MrgX1 PAM: inactive; RGS4 block valid: inactive; M3R Ca ctr: inactive; M3R basal Ca ctr: inactive

How did Cc1cc2cc(C(c3nnnn3Cc3ccco3)N3CCc4ccccc43)c(=O)[nH]c2cc1C (centres undefined) do in these assays?
RGS4 pot: inactive; RGS4 block: 5.29; MrgX1 antagonist: inactive; MrgX1 agonist: inactive; MrgX1 PAM: inactive; RGS4 block valid: 13.0%; M3R Ca ctr: inactive; M3R basal Ca ctr: inactive

What do the screens show for `COc1ccc(NCc2nnc(SCc3ccc(Cl)cc3)n2-c2ccccc2)cc1`?
RGS4 pot: inactive; RGS4 block: 7.96; MrgX1 antagonist: inactive; MrgX1 agonist: inactive; MrgX1 PAM: inactive; RGS4 block valid: 62.5%; M3R Ca ctr: 40.5%; M3R basal Ca ctr: 37.5%

How did CCOCCCNC(=S)N(CCO)Cc1cc2cc3c(cc2[nH]c1=O)OCCO3 do in these assays?
RGS4 pot: inactive; RGS4 block: inactive; MrgX1 antagonist: inactive; MrgX1 agonist: inactive; MrgX1 PAM: inactive; RGS4 block valid: inactive; M3R Ca ctr: inactive; M3R basal Ca ctr: inactive

How did COC(=O)c1cc(=O)n(CCc2ccccc2)c(=Nc2ccc(F)cc2)s1 do in these assays?
RGS4 pot: inactive; RGS4 block: inactive; MrgX1 antagonist: inactive; MrgX1 agonist: inactive; MrgX1 PAM: inactive

Results for C/C(=N\N=C1\NC(=O)C(CC(=O)Nc2ccc(C)c(Cl)c2)S1)C(C)C (centres undefined) ?
RGS4 pot: inactive; RGS4 block: inactive; MrgX1 antagonist: inactive; MrgX1 agonist: inactive; MrgX1 PAM: inactive; M3R Ca ctr: 30%; M3R basal Ca ctr: inactive

Results for CC(=O)Nc1ccc(S(=O)(=O)N(CC(=O)O)Cc2ccccc2)cc1 ?
RGS4 pot: inactive; RGS4 block: inactive; MrgX1 antagonist: inactive; MrgX1 agonist: inactive; MrgX1 PAM: inactive

How did COC(=O)c1cccc(NC(=O)c2ccc3c(c2)C(=O)N(Cc2cccnc2)C3=O)c1 do in these assays?
RGS4 pot: inactive; RGS4 block: inactive; MrgX1 antagonist: inactive; MrgX1 agonist: inactive; MrgX1 PAM: inactive

How did Cc1nc(N2CCCCC2)c2sc(=S)n(C)c2n1 do in these assays?
RGS4 pot: inactive; RGS4 block: inactive; MrgX1 antagonist: inactive; MrgX1 agonist: inactive; MrgX1 PAM: inactive

Results for CCCC(=O)OCCNc1cc(Sc2nccn2C)c2nonc2c1[N+](=O)[O-] ?
RGS4 pot: inactive; RGS4 block: 13; MrgX1 antagonist: inactive; MrgX1 agonist: inactive; MrgX1 PAM: inactive; RGS4 block valid: 59%; M3R Ca ctr: inactive; M3R basal Ca ctr: inactive

What do the screens show for `Cc1ccc(-c2nc(=S)c3c(n2CC2CCCO2)CC(C)(C)OC3)cc1` (centres undefined)?
RGS4 pot: inactive; RGS4 block: inactive; MrgX1 antagonist: inactive; MrgX1 agonist: inactive; MrgX1 PAM: inactive

Results for O=C(NCc1ccccc1Cl)c1ccc2ccccc2n1 ?
RGS4 pot: inactive; RGS4 block: inactive; MrgX1 antagonist: inactive; MrgX1 agonist: inactive; MrgX1 PAM: inactive

How did OC(c1cc(C(F)(F)F)nc2c(Cl)cc(Cl)cc12)C1CCCCN1 (centres undefined) do in these assays?
RGS4 pot: inactive; RGS4 block: 13.3; MrgX1 antagonist: inactive; MrgX1 agonist: inactive; MrgX1 PAM: inactive; RGS4 block valid: 24.5%; M3R Ca ctr: inactive; M3R basal Ca ctr: 13.5%

How did Cc1cccc(/C(N)=N/OC(=O)c2ccc(Br)o2)c1 do in these assays?
RGS4 pot: inactive; RGS4 block: 5.24; MrgX1 antagonist: inactive; MrgX1 agonist: inactive; MrgX1 PAM: inactive; RGS4 block valid: inactive; M3R Ca ctr: inactive; M3R basal Ca ctr: inactive

Results for CCCn1c(=O)c(C(=O)NNC(=O)Cc2ccccc2)c(O)c2ccccc21 ?
RGS4 pot: inactive; RGS4 block: inactive; MrgX1 antagonist: inactive; MrgX1 agonist: inactive; MrgX1 PAM: inactive

How did CCN(CC)CCN(C(=O)c1ccc2c(c1)CCCC2)c1nc2ccc(OC)cc2s1 do in these assays?
RGS4 pot: inactive; RGS4 block: inactive; MrgX1 antagonist: inactive; MrgX1 agonist: inactive; MrgX1 PAM: inactive; RGS4 block valid: inactive; M3R Ca ctr: inactive; M3R basal Ca ctr: inactive

Results for Cc1ccc(C2CC(c3cccs3)=NN2S(=O)(=O)c2ccc(C)cc2)cc1 (centres undefined) ?
RGS4 pot: inactive; RGS4 block: inactive; MrgX1 antagonist: inactive; MrgX1 agonist: inactive; MrgX1 PAM: inactive; M3R Ca ctr: inactive; M3R basal Ca ctr: 32%

Results for N#C/C(=C\c1ccc([N+](=O)[O-])o1)C(=O)Nc1ccc(F)cc1 ?
RGS4 pot: inactive; RGS4 block: 7.04; MrgX1 antagonist: inactive; MrgX1 agonist: inactive; MrgX1 PAM: inactive; RGS4 block valid: 19.5%; M3R Ca ctr: inactive; M3R basal Ca ctr: inactive

What do the screens show for `O=C1/C(=C/c2ccccc2O)SC(=S)N1Cc1cccnc1`?
RGS4 pot: inactive; RGS4 block: inactive; MrgX1 antagonist: inactive; MrgX1 agonist: inactive; MrgX1 PAM: inactive

What do the screens show for `Cc1cc(C(=O)O)ccc1-c1ccc(CO)o1`?
RGS4 pot: inactive; RGS4 block: inactive; MrgX1 antagonist: inactive; MrgX1 agonist: inactive; MrgX1 PAM: inactive

What do the screens show for `CC(CN1CCCCC1)OC(=O)c1ccc2c(c1)OCO2` (centres undefined)?
RGS4 pot: inactive; RGS4 block: inactive; MrgX1 antagonist: inactive; MrgX1 agonist: inactive; MrgX1 PAM: inactive
